Data published in publication PMC3529145 (Bioconjugate chemistry, 2012).
No end group written: not given here.

Assays:
Format in all cases: in vivo, mouse
LNCaP tumors = assay: Postmortem biodistribution, LNCaP tumor uptake and tumor-to-tissue ratios; details: for LNCaP Tumor/kidney ratio: biodistribution
PC-3 tumor = assay: Small-animal PET imaging, PC-3 tumor xenograft; details: PET ROI analysis, i.v. tail vein, dual tumor bearing mice n = 4
Outline: (§1)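 Male athymic nude mice carried LNCaP (right shoulder, implanted 14 days earlier) and PC-3 (left shoulder) xenografts, each 100–200 mm3 (n = 4). Dosing was by tail vein: 160–170 μCi of labelled peptide in 200 μL 3% EtOH/saline, or 260 μCi of control peptide in 200 μL PBS. Static 15-min microPET scans were taken at 2 and 4 h under isoflurane. Decay-corrected ROI values were expressed as %ID/g by phantom calibration.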

LNCaP tumor = assay: Small-animal PET imaging, LNCaP tumor xenograft; details: for radioactivity accumulation in LNCaP tumor (PET): PET ROI analysis, i.v. tail vein, dual tumor bearing mice n = 4
Outline: as §1

Row | Substance | LNCaP Tumor/kidney ratio (LNCaP tumors; 2 h p.i.) | LNCaP Tumor/kidney ratio (LNCaP tumors; 4 h p.i.) | LNCaP Tumor/liver ratio (LNCaP tumors; mouse, in vivo) | radioactivity accumulation in PC-3 tumor (PET) (PC-3 tumor; 2 h p.i.) | radioactivity accumulation in PC-3 tumor (PET) (PC-3 tumor; 4 h p.i.) | radioactivity accumulation in LNCaP tumor (PET) (LNCaP tumor; 2 h p.i.) | radioactivity accumulation in LNCaP tumor (PET) (LNCaP tumor; 4 h p.i.) | LNCaP Tumor/blood ratio (LNCaP tumors; mouse, in vivo) | LNCaP Tumor/muscle ratio (LNCaP tumors; mouse, in vivo) | tumor accumulation observed by PET (in words) (LNCaP tumor; PET images of mice bearing LNCaP and PC-3 tumors, negative control)
1 | ACEQNPIYWARYADWLFTTPLLLLDLALLVDADEGTG-CO2H [[^18F]-4a] | 0.3 | 0.3 | 0.2 | 4.2 ± 0.4 %ID/g | 5.4 ± 0.5 %ID/g | 8.3 ± 1.5 %ID/g | 8.5 ± 1.3 %ID/g | – | – | –
2 | ACEQNPIYWARYAKWLFTTPLLLLKLALLVDADEGTG-OH [[^18F]-5] | 0.4 | – | 0.2 | – | – | – | – | 0.1 | 0.4 | lack of any tumor accumulation
